What was measured:
Canis familiaris [1] = experiment: Inotropic activity determined by evaluating the % change in Heart Rate (HR) at a dose of 10 ug/kg administered intravenously […]; assay type: functional, Canis lupus familiaris
In short: (§1)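 Mongrel dogs of either sex, 7–15 kg, anesthetized with sodium pentobarbital (30 mg/kg iv), open-chest, intubated and ventilated on room air. Compounds given intravenously. A femoral artery catheter with pressure transducer recorded SBP and DBP. dP/dtmax, right ventricular contractile force, cardiac output and heart rate were also recorded, as % change at each iv dose.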

Canis familiaris [2] = experiment: Inotropic activity determined by evaluating the % change in Cardiac out put (CO)at a dose of 100 ug/kg administered intravenously […]; assay type: functional, Canis lupus familiaris; in short: as §1
Canis familiaris [3] = experiment: Inotropic activity determined by evaluating the % change in Cardiac out put (CO)at a dose of 30 ug/kg administered intravenously […]; assay type: functional, Canis lupus familiaris; in short: as §1
Canis familiaris [4] = experiment: Inotropic activity determined by evaluating the maximum rate of rise in left ventricular pressure at a dose of 100 ug/kg administered intravenously […]; assay type: functional, Canis lupus familiaris, Muscle tissue; in short: as §1
Canis familiaris [5] = experiment: Inotropic activity determined by evaluating the % change in Systolic Blood Pressure (SBP) at a dose of 100 ug/kg administered intravenously […]; assay type: functional, Canis lupus familiaris, Muscle tissue; in short: as §1
Canis familiaris [6] = experiment: Inotropic activity determined by evaluating the % change in Systolic Blood Pressure (SBP) at a dose of 10 ug/kg administered intravenously […]; assay type: functional, Canis lupus familiaris; in short: as §1
Canis familiaris [7] = experiment: Inotropic activity determined by evaluating the % change in Systolic Blood Pressure (SBP) at a dose of 30 ug/kg administered intravenously […]; assay type: functional, Canis lupus familiaris, Muscle tissue; in short: as §1
Canis familiaris [8] = experiment: Inotropic activity determined by evaluating the % change in Diastolic Blood Pressure (DBP) at a dose of 30 ug/kg administered intravenously […]; assay type: functional, Canis lupus familiaris; in short: as §1
Canis familiaris [9] = experiment: Inotropic activity determined by evaluating the maximum rate of rise in left ventricular pressure at a dose of 30 ug/kg administered intravenously […]; assay type: functional, Canis lupus familiaris, Muscle tissue; in short: as §1
Canis familiaris [10] = experiment: Inotropic activity determined by evaluating the % change in Diastolic Blood Pressure (DBP) at a dose of 10 ug/kg administered intravenously […]; assay type: functional, Canis lupus familiaris; in short: as §1
Canis familiaris [11] = experiment: Inotropic activity determined by evaluating the maximum rate of rise in left ventricular pressure at a dose of 10 ug/kg administered intravenously […]; assay type: functional, Canis lupus familiaris, Muscle tissue; in short: as §1
Canis familiaris [12] = experiment: Inotropic activity determined by evaluating the % change in Heart Rate (HR) at a dose of 30 ug/kg administered intravenously […]; assay type: functional, Canis lupus familiaris; in short: as §1
Canis familiaris [13] = experiment: Inotropic activity determined by evaluating the % change in contractile force (CF) of right ventricle at a dose of 30 ug/kg administered intravenously […]; assay type: functional, Canis lupus familiaris, Heart right ventricle; in short: as §1
Canis familiaris [14] = experiment: Inotropic activity determined by evaluating the % change in Diastolic Blood Pressure (DBP) at a dose of 100 ug/kg administered intravenously […]; assay type: functional, Canis lupus familiaris; in short: as §1
Canis familiaris [15] = experiment: Inotropic activity determined by evaluating the % change in Cardiac out put (CO)at a dose of 10 ug/kg administered intravenously […]; assay type: functional, Canis lupus familiaris; in short: as §1
Canis familiaris [16] = species on record: Canis familiaris; experiment: Positive inotropic activity determined in the […](that produced 30% increase in dose- response curves [dP/dt(max)]); assay type: functional; conditions: Canis lupus familiaris
In short: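 In the anesthetized open-chest dog (mongrel, 7–15 kg, pentobarbital 30 mg/kg iv, ventilated on room air), compounds were given intravenously and LV dP/dtmax was recorded. The dose giving a 30% rise in dP/dtmax was read from the dose-response curves. Results are mean ± SEM (n = 3) or mean ± range (n = 2).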

Canis familiaris [17] = experiment: Inotropic activity determined by evaluating the % change in contractile force (CF) of right ventricle at a dose of 10 ug/kg administered intravenously […]; assay type: functional, Canis lupus familiaris, Heart right ventricle; in short: as §1
Canis familiaris [18] = experiment: Inotropic activity determined by evaluating the % change in Heart Rate (HR) at a dose of 100 ug/kg administered intravenously […]; assay type: functional, Canis lupus familiaris; in short: as §1
Canis familiaris [19] = experiment: Inotropic activity determined by evaluating the % change in contractile force (CF) of right ventricle at a dose of 100 ug/kg administered intravenously […]; assay type: functional, Canis lupus familiaris, Heart right ventricle; in short: as §1
Canis familiaris [20] = species on record: Canis familiaris; experiment: Positive inotropic in the isolated papillary muscle of the dog.; assay type: functional, Canis lupus familiaris
In short: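 Right ventricular anterior papillary muscle with septum, from mongrel dogs (7–12 kg, pentobarbital 30 mg/kg iv). It was perfused at about 100 mmHg via the septal artery with blood from a heparinized donor dog and paced at 120/min (1 ms pulses, about 1.5× threshold). Isometric tension was recorded. Saline solutions were injected intra-arterially, with amrinone as reference. ED15 (15% rise in developed tension) was taken from log dose-response curves. Results are mean ± SEM (n = 7) or mean ± range (n = 2).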

Canis familiaris [21] = experiment: Inotropic activity determined by evaluating the % change in Systolic Blood Pressure (SBP) at a dose of 300 ug/kg administered intravenously […]; assay type: functional, Canis lupus familiaris, Muscle tissue; in short: as §1
Canis familiaris [22] = experiment: Inotropic activity determined by evaluating the maximum rate of rise in left ventricular pressure at a dose of 300 ug/kg administered intravenously […]; assay type: functional, Canis lupus familiaris, Muscle tissue; in short: as §1
Canis familiaris [23] = experiment: Inotropic activity determined by evaluating the % change in Heart Rate (HR) at a dose of 300 ug/kg administered intravenously […]; assay type: functional, Canis lupus familiaris, Muscle tissue; in short: as §1
Canis familiaris [24] = experiment: Inotropic activity determined by evaluating the % change in Diastolic Blood Pressure (DBP) at a dose of 300 ug/kg administered intravenously […]; assay type: functional, Canis lupus familiaris; in short: as §1
Canis familiaris [25] = experiment: Inotropic activity determined by evaluating the % change in contractile force (CF) of right ventricle at a dose of 300 ug/kg administered intravenously […]; assay type: functional, Canis lupus familiaris, Heart right ventricle; in short: as §1
Canis familiaris [26] = experiment: Inotropic activity determined by evaluating the % change in Cardiac out put (CO)at a dose of 300 ug/kg administered intravenously […]; assay type: functional, Canis lupus familiaris; in short: as §1

SMILES	Change of HR (Canis familiaris [1]) [%]	Change of CO (Canis familiaris [2]) [%]	Change of CO (Canis familiaris [3]) [%]	dP/dt (Canis familiaris [4]) [%]	Change of SBP (Canis familiaris [5]) [%]	Change of SBP (Canis familiaris [6]) [%]	Change of SBP (Canis familiaris [7]) [%]	Change of DBP (Canis familiaris [8]) [%]	dP/dt (Canis familiaris [9]) [%]	Change of DBP (Canis familiaris [10]) [%]	dP/dt (Canis familiaris [11]) [%]	Change of HR (Canis familiaris [12]) [%]	Change of CF (Canis familiaris [13]) [%]	Change of DBP (Canis familiaris [14]) [%]	Change of CO (Canis familiaris [15]) [%]	ED30 (Canis familiaris [16]) [mg/kg]	Change of CF (Canis familiaris [17]) [%]	Change of HR (Canis familiaris [18]) [%]	Change of CF (Canis familiaris [19]) [%]	ED15 (Canis familiaris [20]) [µg]	further results
O=C1CCC(c2ccc(-n3ccnc3)cc2)=NN1 [IMAZODAN]	3.6	35.5	26.3	49.3	-16.9	-4.8	-9.6	-16.5	22.3	-8.1	10.3	8.1	42.2	-28.3	11.2	0.046	13.8	16.1	83.8	–	–
O=C1CCC(c2ccc(NCc3cccnc3)cc2)=NN1	–	–	–	–	–	–	–	–	–	–	–	–	–	–	–	–	–	–	–	86	–
Cl.O=C1CCC(c2ccc(Nc3ccnc4ccccc34)cc2)=NN1	–	–	–	–	–	–	–	–	–	–	–	–	–	–	–	–	–	–	–	>300	–
Cl.Oc1ccc(-c2ccc(Nc3ccncc3)cc2)nn1	1.3	7.7	5.4	57.1	-22.3	-3.6	-11.9	-20	39.6	-7.5	20.2	2.4	19.9	-27.6	1.6	0.022	11	4.2	33.7	50	–
CC1CC(=O)NN=C1c1ccc(N(C)c2ccncc2)cc1.Cl (configuration not stated)	–	13.3	8.9	27.5	-5.5	–	-0.6	-3.2	11	–	–	2.6	13	-13.9	–	> 0.1	–	22.8	41.2	18.5	–
CCC1CC(=O)NN=C1c1ccc(Nc2ccncc2)cc1.Cl (configuration not stated)	–	15.2	–	20.4	-8.8	–	–	–	–	–	–	–	–	-15.1	–	0.256	–	12	23.7	23	Change of SBP (Canis familiaris [21]): -11.1%; dP/dt (Canis familiaris [22]): 34.8%; Change of HR (Canis familiaris [23]): 22.5%; Change of DBP (Canis familiaris [24]): -18.3%; Change of CF (Canis familiaris [25]): 35.7%; Change of CO (Canis familiaris [26]): 19.2%
CC1CC(=O)NN=C1c1ccc(Nc2ccccn2)cc1.Cl (configuration not stated)	5.3	–	15.8	–	–	-14.1	-17.6	-31	46.4	-22.4	19.3	8.9	44.4	–	12.7	0.022	19.5	–	–	3.2	–
Cl.O=C1CCC(c2ccc(Nc3ccccn3)cc2)=NN1	–	22.1	13.9	37.8	-27.2	–	-13.7	-15.6	16.1	–	–	6.7	22	-25.5	–	0.106	–	16.7	40.5	17.5	–
